≈ marks a conversion by molar mass, not a printed value.
Tests used:
[1] = test system: Staphylococcus aureus; experiment: Antibacterial activity against Staphylococcus aureus ATCC 29213 measured after 16 to 20 hrs by microdilution method; assay type: functional
Outline: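 CLSI broth microdilution: two-fold serial dilutions in triplicate in cation-adjusted Mueller–Hinton broth with 2% NaCl, inoculum 5 × 10^5 CFU/mL, incubated at 37 °C for 16–20 h. MIC is the lowest concentration preventing visible growth.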

[2] = test system: Staphylococcus aureus; experiment: Antibacterial activity against multi-drug resistant mecA-positive Staphylococcus aureus NRS119 measured after 16 to 20 hrs by microdilution method; assay type: functional
Outline: (§1)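 CLSI broth microdilution; two-fold serial compound dilutions in triplicate in cation-adjusted Mueller–Hinton broth with 2% NaCl, inoculum 5 × 10^5 CFU/mL; 37 °C for 16–20 h; MIC = lowest concentration with no visible growth.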

[3] = Protein binding in human plasma at 10 uM measured after 6 hrs UV-UPLC based rapid equilibrium dialysis method; assay type: ADME, cell-free
Outline: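 Rapid equilibrium dialysis: human plasma was cleared by centrifugation and spiked from a 1 mM DMSO stock to a final 10 μM, against 0.1 M PBS pH 7.4. Dialysis ran 6 h at 37 °C with orbital shaking. Buffer (free) and plasma (total) aliquots were mixed with internal standard in acetonitrile and measured by UPLC-UV at 285 nm. B% = (Cp−Cf)/Cp×100.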

[4] = test system: Staphylococcus aureus; experiment: Antibacterial activity against Staphylococcus aureus ATCC 29213 measured after 16 to 20 hrs in presence of bovine serum albumin by microdilution method; assay type: functional
Outline: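 S. aureus ATCC29213 MIC was run by CLSI microdilution in cation-adjusted Mueller–Hinton broth plus 2% NaCl, with and without 0.5% bovine serum albumin. Compounds were two-fold serially diluted in triplicate, inoculum was 5 × 10^5 CFU/mL, and plates were incubated at 37 °C for 16–20 h. The endpoint was the lowest concentration with no visible growth.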

[5] = Selectivity index, ratio of IC50 for human HeLa cells to MIC for clindamycin/erythromycin/spectinomycin-resistant mec-positive Staphylococcus aureus NRS70; assay type: toxicity
Outline: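 HeLa cytotoxicity by XTT assay in triplicate, IC50 by nonlinear regression; ratio IC50 over broth microdilution MIC against NRS70.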

[6] = test system: Staphylococcus aureus; experiment: Antibacterial activity against multi-drug resistant mec-positive Staphylococcus aureus USA300 measured after 16 to 20 hrs by microdilution method; assay type: functional; outline: as §1
[7] = test system: Staphylococcus aureus; experiment: Antibacterial activity against clindamycin/erythromycin/spectinomycin-resistant mec-positive Staphylococcus aureus NRS70 measured after 16 to 20 hrs by microdilution method; assay type: functional; outline: as §1
[8] = test system: HeLa; experiment: Cytotoxicity against human HeLa cells assessed as reduction in cell viability measured after 16 hrs by XTT assay; assay type: cell-based
Outline: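 HeLa cells (ATCC CCL-2), run in triplicate. Viability was read by XTT, and IC50 was obtained by nonlinear regression.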

[9] = test system: Staphylococcus aureus; experiment: Antibacterial activity against multi-drug resistant mecA-positive Staphylococcus aureus ATCC 27660 measured after 16 to 20 hrs by microdilution method; assay type: functional; outline: as §1

SMILES	MIC [1] [µg/mL]	also measured
O=C(O)c1cccc(-n2c(/C=C/c3ccsc3)nc3ccccc3c2=O)c1	32 (≈ 85.5 µM)	–
N#Cc1ccc(/C=C/c2nc3ccccc3c(=O)n2-c2cc(C(=O)O)ccc2O)cc1	> 128	–
COC(=O)c1cccc(-n2c(/C=C/c3ccc(C#N)cc3)nc3ccccc3c2=O)c1O	> 128	–
COC(=O)c1cccc(-n2c(NCc3ccc(C#N)cc3)nc3ccccc3c2=O)c1	16 (≈ 39 µM)	–
N#Cc1ccc(/C=C/c2nc3ccccc3c(=O)n2-c2cccnc2)cc1	> 128	–
O=C(O)c1cccc(-n2c(/C=C/c3nccs3)nc3ccccc3c2=O)c1	> 128	–
N#Cc1ccc(/C=C/c2nc3ccccc3c(=O)n2-c2cc(C(=O)O)ccc2C(F)(F)F)cc1	> 128	–
N#Cc1ccc(/C=C/c2nc3ccccc3c(=O)n2-c2cc(C(=O)O)ccn2)cc1	> 128	–
CNCCC(=O)Nc1cccc(-n2c(/C=C/c3ccc(C#N)cc3)nc3ccccc3c2=O)c1	> 128	–
N#Cc1ccc(/C=C/c2nc3ccccc3c(=O)n2-c2ccc3[nH]c(=O)[nH]c3c2)cc1	> 128	–
N#Cc1ccc(CNc2nc3ccccc3c(=O)n2-c2cccc(C(=O)O)c2)cc1	> 128	–
O=C(O)c1cccc(-n2c(/C=C/c3cncs3)nc3ccccc3c2=O)c1	> 128	–
N#Cc1ccc(CNc2nc3ccccc3c(=O)n2-c2cccc(N)c2)cc1	8 (≈ 21.8 µM)	–
N#Cc1ccc(/C=C/c2nc3ccccc3c(=O)n2-c2cccc(N=[N+]=[N-])c2)cc1	16 (≈ 41 µM)	–
O=C(O)c1cccc(-n2c(/C=C/c3ccncc3)nc3ccccc3c2=O)c1	64 (≈ 173 µM)	–
N#Cc1ccc(/C=C/c2nc3ccccc3c(=O)n2-c2ccc(N)cc2)cc1	> 128	–
N#Cc1ccc(/C=C/c2nc3ccccc3c(=O)n2-c2cc(F)cc(C(=O)O)c2)cc1	> 128	–
Nc1cccc(-n2c(NCc3ccc(F)cc3)nc3ccccc3c2=O)c1	64 (≈ 178 µM)	–
N#Cc1ccc(/C=C/c2nc3ccccc3c(=O)n2-c2cccc(C#N)c2)cc1	> 128	–
O=C(O)c1cccc(-n2c(/C=C/C3CC3)nc3ccccc3c2=O)c1	> 128	–
CC(C(=O)O)n1c(/C=C/c2ccc(C#N)cc2)nc2ccccc2c1=O (stereo not drawn)	128 (≈ 371 µM)	–
N#Cc1ccc(/C=C/c2nc3ccccc3c(=O)n2-c2ccccc2[N+](=O)[O-])cc1	> 128	–

SMILES	MIC [1] [µg/mL]	also measured
O=C(O)c1cccc(-n2c(/C=C/c3ccc(=O)[nH]c3)nc3ccccc3c2=O)c1	> 128	–
N#Cc1ccc(/C=C/c2nc3ccccc3c(=O)n2-c2ccc([N+](=O)[O-])cc2)cc1	> 128	–
N#Cc1ccc(/C=C/c2nc3ccccc3c(=O)n2-c2cccc(C(=O)O)n2)cc1	> 128	–
O=C(O)c1cccc(-n2c(SCc3ccccc3)nc3ccccc3c2=O)c1	0.25 (≈ 0.644 µM)	MIC [2]: 1 µg/mL (≈ 2.57 µM); PPB [3]: > 99.9%; MIC [4]: 4 µg/mL; selectivity ratio [5]: > 128; MIC [6]: 1 µg/mL (≈ 2.57 µM); MIC [7]: 0.5 µg/mL (≈ 1.29 µM); IC50 [8]: > 64 µg/mL
N#Cc1ccc(/C=C/c2nc3ccccc3c(=O)n2-c2ccc3nc[nH]c3c2)cc1	> 128	–
N#Cc1ccc(/C=C/c2nc3ccccc3c(=O)n2-c2cccc(NC(=O)NCCc3cnc[nH]3)c2)cc1	16 (≈ 31.9 µM)	–
O=C(O)c1cccc(-n2c(/C=C/c3cccs3)nc3ccccc3c2=O)c1	8 (≈ 21.4 µM)	–
N#Cc1ccc(/C=C/c2nc3ccccc3c(=O)n2-c2ccccc2C(=O)O)cc1	32 (≈ 81.3 µM)	–
O=c1c2ccccc2nc(N2CCCCC2)n1-c1cccc([N+](=O)[O-])c1	> 128	–
Nc1cccc(-n2c(N3CCN(c4ccc(Cl)cc4)CC3)nc3ccccc3c2=O)c1	> 128	–
N#Cc1ccc(CNc2nc3ccccc3c(=O)n2-c2cccc([N+](=O)[O-])c2)cc1	> 128	–
N#Cc1ccc(/C=C/c2nc3ccccc3c(=O)n2-c2cccc(C(=O)O)c2F)cc1	8 (≈ 19.4 µM)	–
Nc1cccc(-n2c(N3CCCCC3)nc3ccccc3c2=O)c1	> 128	–
N#Cc1ccc(/C=C/c2nc3ccccc3c(=O)n2-c2cccc(C(=O)O)c2)cn1	64 (≈ 162 µM)	–
N#Cc1ccc(/C=C/c2nc3ccccc3c(=O)n2-c2ccc(F)c(C(=O)O)c2F)cc1	64 (≈ 149 µM)	–
C#Cc1ccc(/C=C/c2nc3ccccc3c(=O)n2-c2cccc(C(=O)O)c2)cc1	0.03 (≈ 0.0764 µM)	MIC [2]: 0.125 µg/mL (≈ 0.319 µM); MIC [4]: 0.25 µg/mL; selectivity ratio [5]: > 256; MIC [6]: 0.03 µg/mL (≈ 0.0764 µM); MIC [9]: 0.125 µg/mL (≈ 0.319 µM); IC50 [8]: > 128 µg/mL
N#Cc1ccc(/C=C/c2nc3ccccc3c(=O)n2-c2cccc(C(=O)O)c2O)cc1	> 128	–
N#Cc1ccc(/C=C/c2nc3ccccc3c(=O)n2-c2ccc(F)c(C(=O)O)c2)cc1	16 (≈ 38.9 µM)	–
O=C(O)c1cccc(-n2c(/C=C/c3ccnc(F)c3)nc3ccccc3c2=O)c1	> 128	–
N#Cc1ccc(/C=C/c2nc3ccccc3c(=O)n2-c2cccc(N)c2)cc1	0.5 (≈ 1.37 µM)	–
CC(=O)NC[C@H]1CN(c2ccc(N3CCOCC3)c(F)c2)C(=O)O1 [LINEZOLID]	1 (≈ 2.96 µM)	–
O=C(O)c1cccc(-n2c(/C=C/c3ccc(Cl)s3)nc3ccccc3c2=O)c1	0.5 (≈ 1.22 µM)	PPB [3]: 99.3%; MIC [4]: 4 µg/mL; selectivity ratio [5]: 360; MIC [6]: 1 µg/mL (≈ 2.45 µM); MIC [9]: 0.5 µg/mL (≈ 1.22 µM); MIC [7]: 0.5 µg/mL (≈ 1.22 µM); IC50 [8]: 180 µg/mL (≈ 440 µM)

SMILES	MIC [1] [µg/mL]	also measured
N#Cc1ccc(/C=C/c2nc3ccccc3c(=O)n2-c2cccc(CN3C(=O)c4ccccc4C3=O)c2)cc1	> 128	–
N#Cc1ccc(/C=C/c2nc3ccccc3c(=O)n2-c2cc(O)cc(C(=O)O)c2)cc1	> 128	–
O=C(O)c1cccc(-n2c(/C=C/c3ccc[nH]c3=O)nc3ccccc3c2=O)c1	> 128	–
O=C(O)c1cccc(-n2c(/C=C/c3cccnc3F)nc3ccccc3c2=O)c1	> 128	–
O=C(O)c1cccc(-n2c(/C=C/c3cc[nH]c(=O)c3)nc3ccccc3c2=O)c1	> 128	–
COC(=O)c1cccc(-n2c(/C=C/c3ccc(C#N)cc3)nc3ccccc3c2=O)n1	> 128	–
N#Cc1ccc(CCc2nc3ccccc3c(=O)n2-c2cccc(C(=O)O)c2)cc1	8 (≈ 20.2 µM)	–
N#Cc1ccc(/C=C/c2nc3ccccc3c(=O)n2-c2cccc(NC(=O)NCc3cnc[nH]3)c2)cc1	> 128	–
O=c1c2ccccc2nc(NCc2ccc(F)cc2)n1-c1cccc([N+](=O)[O-])c1	> 128	–
O=C(O)c1cccc(-n2c(/C=C/c3cc[n+]([O-])cc3)nc3ccccc3c2=O)c1	> 128	–
COC(=O)c1cccc(-n2c(NCc3ccc(F)cc3)nc3ccccc3c2=O)c1	> 128	–
N#Cc1ccc(/C=C/c2nc3ccccc3c(=O)n2-c2cccc(NC(=O)CN3CCOCC3)c2)cc1	32 (≈ 65.1 µM)	–
COc1ccc(C(=O)O)cc1-n1c(/C=C/c2ccc(C#N)cc2)nc2ccccc2c1=O	> 128	–
N#Cc1ccc(COc2nc3ccccc3c(=O)n2-c2cccc(C(=O)O)c2)cc1	> 128	–
O=C(O)c1cccc(-n2c(/C=C/c3cccnc3)nc3ccccc3c2=O)c1	> 128	–
CS(=O)(=O)Nc1cccc(-n2c(/C=C/c3ccc(C#N)cc3)nc3ccccc3c2=O)c1	0.015 (≈ 0.0339 µM)	–
N#Cc1ccc(/C=C/c2nc3ccccc3c(=O)n2-c2cccc(CN)c2)cc1	32 (≈ 84.6 µM)	–
CC(=O)NS(=O)(=O)c1cccc(-n2c(/C=C/c3ccc(C#N)cc3)nc3ccccc3c2=O)c1	4 (≈ 8.5 µM)	MIC [2]: 2 µg/mL (≈ 4.25 µM); PPB [3]: 99.2%; selectivity ratio [5]: 50; IC50 [8]: 200 µg/mL (≈ 425 µM)
N#Cc1ccc(/C=C/c2nc3ccccc3c(=O)n2CCC(=O)O)cc1	> 128	–
N#Cc1ccc(/C=C/c2nc3ccccc3c(=O)n2-c2ccc3[nH]c(=S)[nH]c3c2)cc1	> 128	–

— ChEMBL document CHEMBL4342526, “Exploration of the Structural Space in 4(3H)-Quinazolinone Antibacterials” (J Med Chem, 2020)
